pEC50, pIC50, pKi: −log10 of the molar value. Calls of active or inactive are those of the source. The rule behind the calls is not given here.
Legend:
[1] = target: T1, Prolyl 4-hydroxylase subunit alpha-1 (Homo sapiens, UniProt P13674); experiment: Inhibition of human recombinant CP4H1 expressed in Escherichia coli Origami B(DE3) pre-incubated for 2 mins followed by alpha-ketoglutarate addition using dansylGlyProProGlyOEt substrate in Tris-HCl buffer at pH 7.8 at 30 degC by HPLC based Cheng-Prussoff equation method
T1 sequence (P13674 whole entry): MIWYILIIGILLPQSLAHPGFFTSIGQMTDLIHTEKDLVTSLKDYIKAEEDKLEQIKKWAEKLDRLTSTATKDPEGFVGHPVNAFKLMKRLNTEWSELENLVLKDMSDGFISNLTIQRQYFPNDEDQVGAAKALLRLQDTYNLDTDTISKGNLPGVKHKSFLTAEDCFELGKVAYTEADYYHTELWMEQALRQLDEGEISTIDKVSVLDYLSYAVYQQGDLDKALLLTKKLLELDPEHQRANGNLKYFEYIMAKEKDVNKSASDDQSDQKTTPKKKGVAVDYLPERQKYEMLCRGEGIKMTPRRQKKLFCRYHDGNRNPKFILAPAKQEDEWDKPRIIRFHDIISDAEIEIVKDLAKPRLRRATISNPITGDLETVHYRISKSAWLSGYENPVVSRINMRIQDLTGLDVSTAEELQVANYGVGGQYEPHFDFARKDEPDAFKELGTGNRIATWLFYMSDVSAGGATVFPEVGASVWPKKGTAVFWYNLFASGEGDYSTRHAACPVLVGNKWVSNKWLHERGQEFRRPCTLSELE

[2] = target: T1, Prolyl 4-hydroxylase subunit alpha-1; experiment: Inhibition of human recombinant CP4H1 expressed in Escherichia coli Origami B(DE3) pre-incubated for 2 mins followed by alpha-ketoglutarate addition using dansylGlyProProGlyOEt substrate in Tris-HCl buffer at pH 7.8 at 30 degC by HPLC method
[3] = target: Egl nine homolog 1 (Homo sapiens) (UniProt Q9GZT9); experiment: Inhibition of N-terminal hexa-histidine tagged human PHD2 (181 to 426 amino acids) at 10 uM pre-incubated for 2 mins followed by alpha-ketoglutarate addition using HIF1alpha peptide (556 to 574 amino acids) and 50 uM FeSO4 by RP-HPLC method
Egl nine homolog 1 (Homo sapiens), sequence (Q9GZT9 2-426 limits assumed): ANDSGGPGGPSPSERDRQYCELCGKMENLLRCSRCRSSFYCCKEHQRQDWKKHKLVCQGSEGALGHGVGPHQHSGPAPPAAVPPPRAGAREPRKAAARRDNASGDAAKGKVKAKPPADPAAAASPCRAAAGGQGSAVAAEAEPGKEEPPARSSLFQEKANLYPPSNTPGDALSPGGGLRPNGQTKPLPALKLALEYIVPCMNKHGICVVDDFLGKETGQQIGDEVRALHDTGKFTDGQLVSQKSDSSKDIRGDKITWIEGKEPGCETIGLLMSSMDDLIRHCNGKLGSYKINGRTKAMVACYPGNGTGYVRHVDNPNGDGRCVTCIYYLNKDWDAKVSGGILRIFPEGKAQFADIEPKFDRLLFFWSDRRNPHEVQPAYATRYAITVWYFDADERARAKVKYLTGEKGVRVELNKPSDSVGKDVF
Procedure, shortened: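 5 µM NHis6-PHD2(181–426) in Tris-HCl pH 7.8 with 50 µM HIF-1α(556–574) peptide, 1 mg/mL BSA, 0.3 mg/mL catalase, 2 mM ascorbate, 1 mM DTT. Started with 35 µM α-ketoglutarate, 10 min at 30 °C, quenched by 60 s boiling. Conversion by C18 HPLC at 218 nm, relative to no-inhibitor control; three independent experiments.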

[4] = Inhibition of human collagen prolyl 4-hydroxylase
[5] = target: T1, Prolyl 4-hydroxylase subunit alpha-1; experiment: Inhibition of human recombinant CP4H1 expressed in Escherichia coli Origami B(DE3) at 10 uM pre-incubated for 2 mins followed by alpha-ketoglutarate addition using dansylGlyProProGlyOEt substrate in Tris-HCl buffer at pH 7.8 at 30 degC by HPLC method
[6] = Binding affinity to Fe(2) assessed as half maximal concentration required for binding 20 uM Fe(2) in pH 7.0 sodium phosphate buffer; conditions: for pEC50: read-out: EC50
Procedure, shortened: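 Ligand at 3–500 µM in 10 mM sodium phosphate pH 7.0, started by adding freshly made FeSO4 (20 µM). Equilibrated 15 min, then absorbance read at complex λmax with the no-ligand blank subtracted. Absorbance plotted against log ligand, and Fe20-EC50 taken by sigmoidal non-linear regression. Triplicate; mean ± SE.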

[7] = Binding affinity to Fe(2) assessed as Fe(compound)2+/3 complex formation at 150 uM in Tris buffer at pH 7.8 at 30 degC
Procedure, shortened: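 Assay buffer: 50 mM Tris-HCl pH 7.8, 1% w/v BSA, 100 µg/mL catalase, 2 mM sodium ascorbate, 100 µM AKG, 100 µM DTT, 50 µM FeSO4. Incubated at 30 °C with or without ligand (150 µM). Fe(ligand)3 2+ complex detected by UV–Vis spectrophotometry.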

EC50 [6] | SMILES | pKi [1] | pIC50 [2] | inhibition [3] | pKi [4] | inhibition [5] | Activity [7] | pEC50 [6]
 | O=C(O)c1ccc(C(=O)O)nc1 [PYRIDINE-2,5-DICARBOXYLIC ACID] | 5.59 | 4.82 | inactive | 6.10 | Active |  | 
 | O=C(O)c1ccnc(C(=O)O)c1 |  |  | Active |  |  |  | 
Not Active | O=C(O)c1cccnc1-c1ncccc1C(=O)O |  |  |  |  |  |  | 
Not Active | O=C(O)c1cccc(-c2cccc(C(=O)O)n2)n1 |  |  | inactive |  |  |  | 
 | O=C(O)CNC(=O)C(=O)O |  |  | Active |  |  |  | 
 | O=C(O)c1ccnc(-c2cc(C(=O)O)ccn2)c1 |  |  | Active |  | Active | Active | 4.42
 | O=C(O)c1ccnc(-c2cccc(C(=O)O)n2)c1 |  |  | inactive |  |  |  | 4.59
 | O=C(O)c1ccc(-c2ccc(C(=O)O)cn2)nc1 | 6.85 | 6.08 | inactive |  |  | Active | 3.95
 | O=C(O)c1ccc(-c2cccc(C(=O)O)n2)nc1 |  |  | inactive |  |  |  | 4.57
 | c1ccc(-c2ccccn2)nc1 |  |  |  |  | inactive | Active | 4.37
 | O=C(O)c1ccc(-c2cc(C(=O)O)ccn2)nc1 | 6.70 | 5.92 | Active |  | > 90% | Active | 4.11
